The list is not random: actives were taken first. Their share in the collection is about 3.1%.
GalR3 antagonist – antagonists of human GalR3; AID 651719; HEK293 GalR3-CNG cAMP membrane potential fluorescence; galR3 body fused to GalR1 C-terminus; 0.44% of 360,000 active; O60755; inhibition, % at 3 µM;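 active = inhibition above the screen-wide average plus 3 SD, cut at about 13% in these data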;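 note: forskolin and galanin both at EC90 stimulate the cells; cAMP rise reported by CNG channel membrane potential dye signal; 0% = forskolin plus galanin with DMSO and 100% = forskolin alone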
Target sequence (O60755 1-299 limits assumed): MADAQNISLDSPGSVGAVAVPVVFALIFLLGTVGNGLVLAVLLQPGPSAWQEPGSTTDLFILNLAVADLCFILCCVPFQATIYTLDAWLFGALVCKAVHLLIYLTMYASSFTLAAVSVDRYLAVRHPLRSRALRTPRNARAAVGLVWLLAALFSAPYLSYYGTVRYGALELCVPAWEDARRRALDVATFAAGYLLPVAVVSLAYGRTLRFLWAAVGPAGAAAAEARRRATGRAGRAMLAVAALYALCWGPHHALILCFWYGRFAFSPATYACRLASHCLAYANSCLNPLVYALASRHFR
OX1R antag-1 – OX1R (human) antagonism; inhibition, % at 6.6 µM; OX1R-expressing cells, FRET antagonist read-out; 1.8% of 330,000 active; in the data active = inhibition mostly above about 38%, no sharp cut-off; inactive = mostly below about 40%;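 note: 0% = agonist challenge alone and 100% = reference antagonist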
GPR7 antagonist – human neuropeptides B/W receptor 1 antagonism | P48145 | GPR7-expressing cells, fluorescence antagonist assay | inhibition, % at 4.4 µM | 1.1% of 290,000 active; in the data active = inhibition above about 16%, passing the limit was not always enough;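 note: cells stimulated with the agonist NPW; 0% = agonist with vehicle and 100% = vehicle without agonist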
Target sequence (P48145 whole entry, looked up): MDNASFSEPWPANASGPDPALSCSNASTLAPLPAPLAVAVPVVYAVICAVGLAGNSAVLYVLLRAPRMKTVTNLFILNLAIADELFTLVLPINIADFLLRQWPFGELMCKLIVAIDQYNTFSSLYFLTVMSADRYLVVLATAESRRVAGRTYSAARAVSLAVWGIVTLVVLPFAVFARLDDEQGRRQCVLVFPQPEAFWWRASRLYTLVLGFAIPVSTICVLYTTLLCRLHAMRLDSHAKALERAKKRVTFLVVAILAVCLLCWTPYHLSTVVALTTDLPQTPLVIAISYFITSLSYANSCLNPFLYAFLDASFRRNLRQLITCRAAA
OX1R antag-2 – blocks the human orexin 1 receptor. 0.43% of 330,000 active. CHO/OX1R cells, Fluo-8 calcium fluorescence, orexin A. O43613. inhibition, % at 5 µM;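 active = inhibition above its plate's threshold, mean inhibition of all tested compounds on the plate plus 3 SD, cut at about 37% in these data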;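 note: 0% = orexin A challenge wells and 100% = SB-334867-A antagonist wells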
CHO parental Ca – counter-screen for OX1R antagonists: effect in parental CHO cells | parental CHO-K1, ATP-induced calcium, Fluo-8 fluorescence | 0.63% of 330,000 active | inhibition, % at 5.6 µM;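 active = inhibition above that plate's mean sample inhibition plus 3 SD, cut at about 26% in these data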;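 note: 0% = ATP-challenged DMSO wells and 100% = DMSO wells without ATP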
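Material – parental CHO cells · Reagent – ATP stimulus · Compound – single nominal dose of 5.6 µM per compound · Detection – Fluo-8 fluorescence · Read-out basis – percent inhibition of calcium signal · Controls – ATP-challenged DMSO wells low, unchallenged DMSO wells high · Repeats – no replicates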
GalR3 antag conf – confirmation of human galanin receptor 3 antagonists. HEK293 GalR3 CNG cAMP biosensor, membrane potential fluorescence; galR3 fused to GalR1 carboxy tail; challenged with forskolin and galanin at EC90. shares compounds with GalR3 antagonist. inhibition, % at 3 µM. 59% of 1,600 active;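 active = inhibition above the primary screen's cutoff, the mean inhibition of all screened compounds plus 3 SD, cut at about 13% in these data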;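 note: 0% = forskolin plus galanin and 100% = forskolin alone with DMSO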
HEK-CNG parental – acts as nonspecific agonist in parental HEK-CNG cells; activation, % at 3 µM; AID 652268; shares compounds with GalR3 antagonist; HEK293-CNG parental cells, cAMP membrane potential fluorescence; normalised: DMSO wells 0%, forskolin wells 100%; 10% of 1,600 active; in the data active = activation above about 1.3%
The depositor's hits bear a star; . = not tested or not shown; ! = not confirmed by another sample.

SMILES | GalR3 antagonist | OX1R antag-1 | GPR7 antagonist | OX1R antag-2 | CHO parental Ca | GalR3 antag conf | HEK-CNG parental
C[C@@H]1C=CCCO[C@]12C(=O)N(Cc1ccccc1C(F)(F)F)c1cccc(Br)c12 | 10 | . | . | . | . | . | .
COc1ccc(NS(=O)(=O)c2ccc3oc(SC(C)C(N)=O)nc3c2)cc1 (stereo unspecified) | 24* | 22 | 11 | 0 | 26 | 0 | 0
Cc1ccc(C(=O)N/C(=C/c2ccc(-c3ccc([N+](=O)[O-])cc3)o2)C(=O)NCCCN(C)C)cc1 | 2 | 21 | . | -23 | 0 | . | .
C[C@]12Cc3ccccc3C1CC1=N[C@@H](c3ccccn3)O[C@@]13C[C@@H]2C(=O)N3C1CCN(Cc2ccccc2)CC1 (stereo partly specified) | -5 | . | . | . | . | . | .
COc1cccc(NS(=O)(=O)c2ccc3c(c2)NC(=O)C(C)S3)c1 (stereo unspecified) | -9 | 23 | -2 | -19 | -2 | . | .
COc1ccc(-c2ccc(C(=O)NCc3ccncc3)c3occc23)c(C)c1 | 90* | . | . | . | . | 103* | 0
Cc1ccc(NC(=O)CN(CCc2ccccc2)S(C)(=O)=O)cc1 | -4 | . | -15 | . | . | . | .
CCOC(=O)c1ccc(-c2c(-c3cc(OC)c(OC)c(OC)c3)noc2C)cc1F | . | 14 | 18 | -15 | -23 | 5 | 3.8*
Cc1ccccc1CS(=O)(=O)CC(O)CN1CCCC1=O (stereo unspecified) | -5 | -8 | 0 | 10 | -5 | . | .
O=[N+]([O-])c1ccc(O)c2ncccc12 | -1 | 25 | -9 | 3 | 6 | . | .
CCC1=Nc2cc(C(=O)NCC3CCCO3)ccc2Sc2ccc(Cl)cc21 (stereo unspecified) | 16* | 11 | 0 | -31 | -23 | 9 | 0
CC(C)c1ccc(CN2CCC(n3nccc3NC(=O)C3CCCC3)CC2)cc1 | -4 | . | . | . | . | . | .
CCCCCCNC(=O)CC(NS(=O)(=O)c1ccc(OC)cc1)C(C)C (stereo unspecified) | 21* | 28 | -10 | -36 | -27 | -2 | 0
c1ccc(CC2CCN(c3ncnc4sccc34)CC2)cc1 | 70* | . | 15 | . | . | 88* | 1
Cc1cc(C(=O)NC2CCCc3c2cnn3-c2cccc(C)c2C)n(C)n1 (stereo unspecified) | 100* | 54 | 3 | 25 | 55* | 105* | -1
Cc1ccc(-n2nc(C)c(/C=N/n3c(C)n[nH]c3=S)c2Cl)cc1 | . | -3 | -2 | -7 | -18 | 11 | 1
O=C1C=C(c2c(O)ccc3ccccc23)c2ccccc2C1=O | 23* | . | . | . | . | 82* | -5
COc1c(/C=C2\SC(=Nc3ccccc3Cl)NC2=O)cccc1[N+](=O)[O-] | 51* | 68* | -19 | -14 | -7 | 65* | 1
NC(=O)c1cccnc1Nc1ccccc1Cl | 19* | 11 | -6 | -6 | -2 | -6 | 0
O=C(Nc1ccc(F)c(Cl)c1)c1cc(-c2ccco2)on1 | -8 | 18 | -3 | 3 | 2 | . | .
COC(=O)c1ccccc1NC(=O)CCn1c(=O)oc2ccccc21 | -1 | 15 | -10 | -27 | -18 | . | .
COc1ccccc1C(C)NC(=O)Cc1ccc(S(=O)(=O)N2CCOCC2)s1 (stereo unspecified) | -4 | 7 | . | -26 | -2 | . | .
COc1ccc(CCN2CC(=O)N3CCc4ccc(N5CCOCC5)cc4C3CC2=O)cc1OC (stereo unspecified) | -2 | . | . | . | . | . | .
COc1ccc(CN(CCN(C)C)c2ccccn2)cc1 | -6 | 17 | -13 | -3 | -12 | . | .
COc1ccc(CC(=O)NC(c2ccccc2)c2ccc(C)cc2)c(OC)c1 (stereo unspecified) | -8 | 5 | -6 | -32 | -26 | . | .
SMILES | GalR3 antagonist | OX1R antag-1 | GPR7 antagonist | OX1R antag-2 | CHO parental Ca | GalR3 antag conf | HEK-CNG parental
C[N+](C)(C)C/C=C1/COCO1 | 20* | -6 | 3 | -4 | -10 | 13* | 0
COc1cc(NC(=O)c2cc(C)on2)cc(C(=O)Nc2cccc(C(F)(F)F)c2)c1 | -5 | 31 | . | -21 | -2 | 5 | 0
CCC(=O)c1ccc(OCC(=O)O)cc1 | . | . | -12 | . | . | -2 | 0
N#CC(C#N)=C(Nc1ccc(F)cc1)SCc1cccc(F)c1 | 91* | 71* | 3 | 9 | 23 | 35* | 0
CCOC(=O)c1[nH]c2ccc(OC)cc2c1NS(=O)(=O)c1ccc(Cl)s1 | 103* | 26 | 5 | -12 | 0 | 92* | 0
COc1ccc(CNC(=O)c2cnn3c(C(F)F)cc(C)nc23)cc1OC | 15* | 10 | -2 | 6 | -6 | 20* | 0
NC(=O)c1cc(Cc2ccccc2)sc1NC(=O)c1ccco1 | -4 | 26 | -15 | -15 | -19 | . | .
COc1ccccc1N1CCN(C2CCCN(C(=O)c3cc(C(C)C)on3)C2)CC1 (stereo unspecified) | -5 | . | . | . | . | . | .
CCOc1ccc(NC(=S)NNC(=O)c2ccc(Br)cc2)cc1 | -2 | 13 | 5 | -17 | -8 | . | .
C=CCC1(CC=C)CCCN1C(=O)c1cc(COc2ccc(C)nc2)on1 | 99* | 20 | 9 | 7 | 52* | 103* | 0
CCN1C(=O)C(NC(C)=O)c2cc(Br)ccc21 (stereo unspecified) | -5 | 36 | 27 | -23 | -15 | . | .
O=C(N/N=C\c1ccc([N+](=O)[O-])o1)c1cncc(Br)c1 | -6 | 32 | -2 | -5 | -4 | . | .
COc1cccc(CN2CCN(CC#Cc3ccccc3)CC2CCO)c1 (stereo unspecified) | -6 | . | -9 | . | . | . | .
COc1ccc(C(C)=O)cc1CC(=O)Nc1ccccc1-c1ccccc1 | -4 | 9 | 7 | -8 | -8 | . | .
Cc1cc(OCC(=O)Nc2ccncc2)c(C)cc1Br | 77* | 28 | 19 | 14 | 58* | 117* | 0
COc1ccccc1NC(=O)Cc1nc(CCl)cs1 | 14* | 19 | 2 | -7 | -5 | 12 | 0
O=C(O)COc1ccc(/C=C/c2ccc3cccc([N+](=O)[O-])c3n2)cc1 | 16* | 20 | -7 | -17 | -6 | 21* | 0
CC1(C)SC2c3ccccc3C(=O)N2[C@@H]1C(=O)O (stereo partly specified) | -11 | -8 | 2 | -3 | -2 | . | .
COc1ccc(-c2cc(CNC(=O)CN3CCN(C)CC3)on2)cc1 | 13* | -1 | 25 | -15 | -12 | -5 | 0
COc1ccc(N(C)S(=O)(=O)c2cccc3cccnc23)c(OC)c1 | -7 | 22 | -1 | -9 | 0 | . | .
CC(=O)c1cc(Cl)ccc1OCC(=O)Nc1cccc(S(=O)(=O)N2CCCC2)c1 | -3 | -1 | . | -1 | -15 | . | .
O=[N+]([O-])c1cc(-c2nc(-c3ccncc3)no2)ccc1Cl | -2 | 59 | -11 | -2 | 3 | . | .
CCC(C)[C@H](NC(=O)N1CC(=O)Nc2ccccc21)C(=O)N1CCC(C(=O)O)CC1 (stereo partly specified) | -2 | 14 | -1 | -3 | 0 | . | .

High-throughput results from PubChem.
